Screening results (PubChem)
Hits are enriched below; roughly 2% of the tested compounds scored in any of these assays.
AI-2 QS mod – modulators of Vibrio harveyi AI-2 quorum sensing system. activity change, % at 7.5 µM. actives 0.4% (n = 300,000). Vibrio harveyi JMH597 AI-2 luminescence/OD600 ratio, 9 h; active compounds read low; strain lacks LuxN and CqsS sensors; 0 = neutral-control median; in the data active means activity change below about -75%, passing the limit was not always enough; inconclusive means no clear call, values can overlap the other calls;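 further: luminescence divided by OD600 gain over 9 h not by final OD600 alone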
HIF act – HIF pathway transcriptional activation. U2OS HRE-luciferase reporter, luminescence; normalized: DMSO 0%, desferrioxamine 100%. activation, % at 7.5 µM (by protocol). actives 0.32% (n = 300,000). AID 1910;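 active means mean activation of at least 10% of the iron chelator positive control signal, with at least half of replicates also reaching 10%; inconclusive means mean and replicate majority disagree about reaching 10%; inactive means mean and most replicates under 10%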
ARNT-TACC3 inh – ARNT/TACC3 interaction disruption | AlphaScreen His-ARNT PAS-B/GST-TACC3 binding, luminescence; TACC3 fragment carries E629A point mutation | inhibition, % at 9.99 µM | actives 0.66% (n = 390,000) | AID 623870;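 active means mean inhibition of replicates at least 50% and at least half of replicates each reaching 50%; inconclusive means half or more replicates reach 50% but mean below 50%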;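 further: 0% = complete ARNT plus TACC3 wells and 100% = ARNT alone without TACC3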
T cruzi repl – blocks replication of Trypanosoma cruzi; T. cruzi beta-gal in NIH3T3, luminescence, 90 h; inhibition, % (concentration not given with the values); actives 1.4% (n = 300,000); AID 1885;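 active means mean inhibition across valid replicates above about 55%, limit read from the data; inconclusive means mean below that limit but half or more replicates reach it; inactive means mean below it, under half of replicates reach it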;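 further: signal also drops with host cell toxicity which is not excluded here; 0% = plate median of DMSO wells and 100% = zero luminescence signal; higher percent means less beta-gal luminescence so fewer parasites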
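System: mouse NIH/3T3 fibroblasts infected with β-gal-expressing T. cruzi Tulahuen C4 / Input: NIH/3T3 cells, 5,000 per well / Buffer or medium: Low-serum DMEM with 2% FBS / Probe or stimulus: 5000 reporter trypomastigotes per well / Schedule: ≥90 h infection period, 3 h prior cell attachment / Measured by: GalScreen luminescence, 60 min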
JMH597 growth rt – retest: blocks Vibrio harveyi JMH597 growth; OD600 absorbance, 9 h; lacks LuxN and CqsS sensors; shares compounds with AI-2 QS mod; AID 2726; actives 1% (n = 750); growth inhibition, % at 7.5 µM;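 active means every replicate shows growth inhibition above 50%; inconclusive means at least half, but not all, replicates pass that cutoff; inactive means fewer than half of replicates pass it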
BB721 const-QS lum – retest counter-screen: lowers luminescence of constitutive-QS Vibrio harveyi BB721 | shares compounds with AI-2 QS mod | 9 h | inhibition, % at 7.5 µM | actives 95% (n = 750) | AID 2727;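 active means inhibition above about 80% in every replicate, not just on average, limit read from the data; inconclusive means at least half of replicates past the limit, but not all; inactive means fewer than half of replicates past the limit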
BB721 growth rt – retest Vibrio harveyi BB721 growth inhibition. AID 2728. shares compounds with AI-2 QS mod. growth inhibition, % at 7.5 µM. actives 3% (n = 750). OD600 absorbance, 9 h;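 active means every replicate shows growth inhibition above 50%; inconclusive means at least half but not all replicates above 50% inhibition; inactive means under half of replicates above 50% inhibition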
JMH597 AI-2 mod – Vibrio harveyi AI-2 signaling luminescence modulation – JMH597 strain, confirmation; shares compounds with AI-2 QS mod; Vibrio harveyi JMH597 AI-2 quorum sensing luminescence, 9 h; luxN and CqsS knockout, AI-2 only; inhibition, % at 7.5 µM; actives 97% (n = 750);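 active means every replicate shows more than 75% inhibition of signal versus neutral control wells; inconclusive means half to three quarters of replicates exceed 75% inhibition; inactive means fewer than half of replicates exceed 75% inhibition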
The depositor's hits bear a star; ? = inconclusive; nt = not tested or not shown.

SMILES	AI-2 QS mod	HIF act	ARNT-TACC3 inh	T cruzi repl	JMH597 growth rt	BB721 const-QS lum	BB721 growth rt	JMH597 AI-2 mod
CC(C)NC(=O)N[C@@H]1CC[C@H](CC(=O)O)O[C@H]1CO	nt	nt	2	nt	nt	nt	nt	nt
COc1ccc(CNC(=O)Nc2cccc(C)c2)cc1	-92*	1	nt	-5	11	97*	28	98*
Cc1ccc(S(=O)(=O)N(C)C[C@H]2OCCCC[C@@H](C)Oc3ccc(NS(C)(=O)=O)cc3C(=O)N([C@H](C)CO)C[C@H]2C)cc1	nt	nt	-1	nt	nt	nt	nt	nt
CCCCc1nnc(NC(=O)c2cccc(S(=O)(=O)N3CCN(C)CC3)c2)s1	4	0	-5	-21	nt	nt	nt	nt
CC1(C)N=C(N)N=C(N)N1c1ccccc1	24	-1	-6	-4	nt	nt	nt	nt
COc1ccccc1CNC(=O)c1ccc(S(=O)(=O)N(C)C)cc1	-80*	1	10	-12	-5	84*	0	90*
C[C@H](CO)N1C[C@H](C)[C@H](CN(C)C(=O)C2CCC2)Oc2ncc(-c3cccc(F)c3)cc2C1=O	nt	nt	-3	nt	nt	nt	nt	nt
CC(=O)c1cccc(NC(=O)COC(=O)c2ccccc2C)c1	-90*	1	-4	-14	4	98*	-8	99*
CN(C)C(=O)c1ccc(-c2ccc3c(c2)[C@@H]2[C@@H](CCN2C(=O)c2ccccc2)[C@H](CO)N3)cc1	nt	nt	-5	nt	nt	nt	nt	nt
COc1ccc(CN(C)C[C@@H]2OCCCC[C@H](C)Oc3ccc(NC(=O)Cc4ccccc4)cc3C(=O)N([C@H](C)CO)C[C@H]2C)cc1	nt	nt	13	nt	nt	nt	nt	nt
Cc1ccc(NC(=O)c2ncn[nH]2)cc1	7	1	-4	0	nt	nt	nt	nt
O=C(Nc1ccc(S(=O)(=O)N2CCCC2)cc1)Nc1ccc(F)cc1F	-96*	0	4	-3	2	98*	1	99*
Oc1ccc(N2CCN(C(c3cccnc3)c3nnnn3Cc3ccccc3)CC2)cc1 (stereo not given)	18	0	-2	?	nt	nt	nt	nt
C/C(=N\NC(=O)c1ccccn1)c1ccc(Cl)cc1	4	3	nt	0	nt	nt	nt	nt
O=C(Nc1ccccc1)Nc1ccccc1	nt	nt	29	nt	nt	nt	nt	nt
COc1ccc(NC(=O)N(C)C[C@@H]2Oc3ccc(NS(C)(=O)=O)cc3C(=O)N([C@H](C)CO)C[C@@H]2C)cc1	nt	nt	-7	nt	nt	nt	nt	nt
CN(C)S(=O)(=O)c1ccc(C(=O)Oc2ccccc2)cc1	-80*	0	-4	-13	11	91*	39	93*
Cc1cc(C)c2nc(N(CCCN(C)C)C(=O)C3=COCCO3)sc2c1	12	6	-1	52	nt	nt	nt	nt
CCc1nnc(N/N=C/c2cc(Br)c(O)cc2O)n1N	28	3	63*	-2	nt	nt	nt	nt
CCc1ccc(NC(=O)COc2ccc(Br)cn2)cc1	-84*	1	-12	1	-16	95*	1	96*
CN(C)CC(=O)Nc1ccc2c(c1)[C@H]1C[C@H](CC(=O)N3CCCCC3)O[C@H](CO)[C@H]1O2	nt	nt	-5	nt	nt	nt	nt	nt
Cc1ccc(C(=O)CCC(=O)Nc2cccc(C)c2)cc1	-89*	-7	-4	-2	39	96*	27	97*
CCN(CC)S(=O)(=O)c1ccc(NC(=O)Cn2c(=O)sc3ccccc32)cc1	-82*	0	-3	-8	17	91*	18	94*
Cc1[nH]nc2c1C(c1ccc(OC(=O)c3ccco3)cc1)C(C#N)=C(N)O2 (stereo not given)	25	0	9	-17	nt	nt	nt	nt
Cc1ccccc1OCCNC(=O)/C=C/c1ccccc1	-82*	1	-10	3	-28	94*	-12	96*
SMILES	AI-2 QS mod	HIF act	ARNT-TACC3 inh	T cruzi repl	JMH597 growth rt	BB721 const-QS lum	BB721 growth rt	JMH597 AI-2 mod
O=C(Nc1ccccc1F)C1CC1c1ccccc1 (stereo not given)	-84*	1	-3	-3	2	92*	-27	93*
Cc1cccc(OCc2nnc(SCC(=O)N3CC(=O)Nc4ccccc43)o2)c1	-93*	-1	18	-17	1	96*	0	98*
CN(C)S(=O)(=O)c1ccc(NC(=O)CN2CCC(Cc3ccccc3)CC2)cc1	-91*	1	1	18	2	94*	0	96*
Cc1ccc(Oc2ccc(NC(=O)c3ccco3)cc2)cc1	-97*	1	21	-21	43	100*	?	100*
O=C(Nc1ccc(Cc2ccncc2)cc1)c1ccc(Br)o1	-81*	1	5	6	-13	88*	-47	94*
COCC#Cc1cnc2c(c1)C(=O)N([C@@H](C)CO)C[C@@H](C)[C@H](CN(C)C(=O)CN1CCOCC1)O2	nt	nt	-9	nt	nt	nt	nt	nt
COc1ccc(/C=N/Nc2ccc(C(=O)O)cc2)c(OC)c1OC	-92*	1	-2	-6	0	95*	-7	96*
CCc1ccc(S(=O)(=O)Nc2ccc(Br)cn2)cc1	?	-1	0	7	22	-10	1	95*
O=C(CCl)Nc1ccc(N=Nc2ccccc2)cc1	-91*	1	6	-66	74*	100*	103*	99*
O=C(Nc1nc(-c2ccccn2)cs1)c1ccc(-c2ccccc2F)o1	nt	nt	44	nt	nt	nt	nt	nt
CCC1(c2ccccc2)NC(=O)N(CC(=O)NNC(=O)c2ccoc2C)C1=O (stereo not given)	3	2	-2	1	nt	nt	nt	nt
O=C(NCCc1c[nH]c2ccccc12)c1ccc(Cl)cc1	-85*	1	1	1	0	93*	24	95*
CC(Oc1ccccc1)C(=O)Nc1ccc(S(=O)(=O)NCC2CCCO2)cc1 (stereo not given)	?	0	-1	-12	29	97*	-18	100*
CCCC1(c2ccccc2)NC(=O)N(CC(=O)NCc2ccc(OC)cc2)C1=O (stereo not given)	-86*	0	6	-11	-18	86*	-4	91*
COc1ccc(-n2c(-c3ccc(Cl)cc3)c[n+]3c2CCCCC3)cc1	17	-1	1	54	nt	nt	nt	nt
COc1ccccc1/C=N/NC(=O)c1ccc(C)nc1	10	-1	3	-8	nt	nt	nt	nt
CN(C)S(=O)(=O)c1ccc(NC(=O)C2COc3ccccc3O2)cc1 (stereo not given)	-89*	0	3	-13	12	96*	-3	98*
